Measured values taken from article PMC4467241 (Clinical Pharmacology in Drug Development, 2014).
Read-outs that look alike come from different tables or passages of the source. Marks after values point to notes of the source that are not given here.

Legend:
[1] = format: in vivo, human
Procedure, shortened: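 Heparinised plasma was taken predose and at 0.5–48 h, spun within 30 min and stored at −70 °C. Parent and metabolite were measured by SPE LC–MS/MS; noncompartmental AUC, with ANOVA on log values giving geometric-mean ratio and 90% CI.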

[2] = Steady-state plasma pharmacokinetics of apremilast alone; format: in vivo, human; conditions: for CLss/F / Cmin: steady-state
Procedure, shortened: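 Test compound was given at 30 mg Q12h for 12 doses, with a single co-drug dose added on Day 8. Citrated plasma was sampled predose and at 0.5–12 h after the morning dose on Days 7 and 8, then assayed by liquid-liquid extraction LC–MS/MS. Noncompartmental AUC0–τ and Cmax were derived, with ANOVA on log values (treatment fixed, subject random), geometric-mean ratio with 90% CI, and Hodges–Lehmann tmax.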

P-glycoprotein (P-gp) [3] = conditions: read-out: IC50 (P-gp inhibition); in vitro, weak inhibitor; cited from earlier work
P-glycoprotein (P-gp) [4] = conditions: in vitro; cited from earlier work
[5] = tested on: breast cancer resistance protein (BCRP); conditions: stated in introduction, no reference given; cited from earlier work
[6] = tested on: organic anion transporter (OAT)1; conditions: stated in introduction, no reference given; cited from earlier work
OAT3 [7] = conditions: stated in introduction, no reference given; cited from earlier work
[8] = tested on: organic cation transporter (OCT)2; conditions: stated in introduction, no reference given; cited from earlier work
[9] = tested on: organic anion transporting polypeptide (OATP)1B1; conditions: stated in introduction, no reference given; cited from earlier work
OATP1B3 [10] = conditions: stated in introduction, no reference given; cited from earlier work
OAT3 [11] = conditions: stated in introduction, no reference given; cited from earlier work; remark: listed apart in the source
BCRP = conditions: in vitro, no reference printed, cited from earlier work
[12] = tested on: multidrug resistance protein (MRP)1; conditions: stated in introduction, no reference given; cited from earlier work
MRP2 = conditions: in vitro, no reference printed, cited from earlier work
MRP4 = conditions: stated in introduction, no reference given; cited from earlier work
OATP1B3 [13] = conditions: stated in introduction, no reference given; cited from earlier work; remark: listed apart in the source
OCT2 = conditions: stated in introduction, no reference given; cited from earlier work
OAT1 = conditions: read-out: IC50 (OAT1 inhibition); weak inhibitor; no reference given; cited from earlier work
OATP1B1 = conditions: read-out: IC50 (OATP1B1 inhibition); weak inhibitor; no reference given; cited from earlier work
MRP3 = conditions: read-out: IC50 (MRP3 inhibition); weak inhibitor; no reference given; cited from earlier work
[14] = cited from earlier work
[15] = no reference given, cited from earlier work; for Apparent clearance: prior studies
[16] = healthy subjects, Apremilast 30 mg BID; cited from earlier work
[17] = 7-OH MTX in plasma after MTX 10 mg oral + Apremilast 30 mg Q12H (Day 8), N = 1
[18] = 7-OH MTX in plasma after MTX 10 mg oral alone (Day 1), N = 1
[19] = 7-OH MTX in plasma after MTX 12.5 mg oral + Apremilast 30 mg Q12H (Day 8), N = 1
[20] = 7-OH MTX in plasma after MTX 12.5 mg oral alone (Day 1), N = 1
[21] = 7-OH MTX in plasma after MTX 17.5 mg oral + Apremilast 30 mg Q12H (Day 8), N = 1
[22] = 7-OH MTX in plasma after MTX 17.5 mg oral alone (Day 1), N = 1
[23] = 7-OH MTX in plasma, ANOVA, N = 15
[24] = 7-OH MTX in plasma, all dose groups, N = 15, acceptance range 80–125%
[25] = Apremilast 30 mg Q12H alone (Day 7), plasma, N = 15, arithmetic mean (SD)
[26] = both, human, plasma, oral, 30 mg

For CN(Cc1nc2c(N)nc(N)nc2[nH]c1=O)c1ccc(C(=O)N[C@@H](CCC(=O)O)C(=O)O)cc1 [7-OH MTX, 7-hydroxy methotrexate], the “AUC0–t” value [1, 17] was 620 ng·h/mL, the “AUC0–∞” value [1, 17] was 650 ng·h/mL and the Cmax [1, 17] was 32.9 ng/mL. The t1/2 [1, 17] was 10.9 h, the tmax [1, 17] was 6.00 h and the “AUC0–t” value [1, 18] was 430 ng·h/mL. For the same compound, the “AUC0–∞” value [1, 18] was 460 ng·h/mL, the Cmax [1, 18] was 21.0 ng/mL and the t1/2 [1, 18] was 11.9 h. For the same compound, the tmax [1, 18] was 5.98 h, the “AUC0–t” value [1, 19] was 1,670 hr ng/mL and the “AUC0–∞” value [1, 19] was 1,820 hr ng/mL. It also gave a Cmax [1, 19] of 72.8 ng/mL, a t1/2 [1, 19] of 12.0 h and a tmax [1, 19] of 6.00 h. For the same compound, the “AUC0–t” value [1, 20] was 1,220 hr ng/mL, the “AUC0–∞” value [1, 20] was 1,370 hr ng/mL and the Cmax [1, 20] was 52.8 ng/mL. For the same compound, the t1/2 [1, 20] was 14.2 h, the tmax [1, 20] was 6.00 h and the tmax ([1]; 7-OH MTX in plasma after MTX 15 mg oral alone (Day 1), N = 6, median (range)) was 7.52 (6.00–12.00) hr. For the same compound, the “AUC0–t” value [1, 21] was 1,170 hr ng/mL, the “AUC0–∞” value [1, 21] was 1,290 hr ng/mL and the Cmax [1, 21] was 48.9 ng/mL. The t1/2 [1, 21] was 12.2 h, the tmax [1, 21] was 9.00 h and the “AUC0–t” value [1, 22] was 1,170 hr ng/mL. The “AUC0–∞” value [1, 22] was 1,300 hr ng/mL, the Cmax [1, 22] was 45.4 ng/mL and the t1/2 [1, 22] was 13.0 h. The tmax [1, 22] was 6.00 h, the tmax ([1]; 7-OH MTX in plasma after MTX 20 mg oral alone (Day 1), N = 6, median (range)) was 7.54 (5.95–9.00) hr and the “Intra-subject CV% of AUC0–t” value [1, 23] was 19.89%. For the same compound, the “Intra-subject CV% of AUC0–∞” value [1, 23] was 19.34%, the “Intra-subject CV% of Cmax” value [1, 23] was 17.84% and the “tmax median difference (“MTX + Apremilast” − “MTX”)” value ([1]; 7-OH MTX in plasma, all dose groups, N = 15, Hodges–Lehmann) was 0.005 ^c hr. For the same compound, the “AUC0–t ratio of geometric means (“methotrexate + apremilast”/“methotrexate”)” value [1, 24] was 98.59, the “AUC0–∞ ratio of geometric means (“methotrexate + apremilast”/“methotrexate”)” value [1, 24] was 98.24 and the “Cmax ratio of geometric means (“methotrexate + apremilast”/“methotrexate”)” value [1, 24] was 104.01. For the same compound, the “90% CI for Cmax, AUC0–t and AUC0–∞ versus FDA acceptance range of 80–125%” value ([1]; 7-hydroxy methotrexate, methotrexate with versus without apremilast) was “within the acceptance range for equivalency”.

In the case of CCOc1cc([C@@H](CS(C)(=O)=O)N2C(=O)c3cccc(NC(C)=O)c3C2=O)ccc1OC [APR, apremilast], the CLss/F ([2]; Apremilast 30 mg Q12H + MTX (Day 8), plasma, N = 13, arithmetic mean, excludes data with R^2 < 0.9) is reported as 156 ^b (86.3) mL/min, the Cmin ([2]; Apremilast 30 mg Q12H + MTX (Day 8), plasma, N = 15, arithmetic mean (SD)) is reported as 242 (153) ng/mL and the CLss/F [2, 25] is reported as 153 (78.6) mL/min. For the same compound, the Cmin [2, 25] was 248 (153) ng/mL, the “tmax median difference (“APR + MTX” − “APR”)” value ([2]; apremilast in plasma, 30 mg Q12H, N = 15, Hodges–Lehmann) was 0 ^c hr and the “Cmax ratio of geometric means (“methotrexate + apremilast”/“apremilast”)” value ([2]; apremilast in plasma, 30 mg Q12H, N = 15, acceptance range 80–125%) was 95.00. For the same compound, the “AUC0–τ ratio of geometric means (“methotrexate + apremilast”/“apremilast”)” value ([2]; apremilast in plasma, 30 mg Q12H, acceptance range 80–125%) was 99.30, the “Intra-subject CV% of AUC0–τ” value ([2]; apremilast in plasma, ANOVA) was 9.66% and the “Intra-subject CV% of Cmax” value ([2]; apremilast in plasma, ANOVA, N = 15) was 12.07%. The “90% CI for Cmax and AUCtau versus FDA acceptance range of 80–125%” value ([2]; apremilast with versus without methotrexate) was “within the acceptance range for equivalency”, the AUC [2, 26] was 4110 ng·h/mL and the Cmax [2, 26] was 584 ng/mL. For the same compound, the tmax [2, 26] was 2 h, the IC50 (P-glycoprotein (P-gp) [3]) was greater than 50 µM and the “Substrate of P-gp” value (P-glycoprotein (P-gp) [4]) was “substrate”. For the same compound, the “Substrate of BCRP” value [5] was “not a substrate”, the “Substrate of OAT1” value [6] was “not a substrate” and the “Substrate of OAT3” value (OAT3 [7]) was “not a substrate”. The “Substrate of OCT2” value [8] was “not a substrate”, the “Substrate of OATP1B1” value [9] was “not a substrate” and the “Substrate of OATP1B3” value (OATP1B3 [10]) was “not a substrate”. For the same compound, the “Inhibition of OAT3” value (OAT3 [11]) was “does not inhibit”, the “Inhibition of BCRP” value (BCRP; listed as Apremilast) was “does not inhibit” and the “Inhibition of BCRP” value (BCRP; listed as apremilast) was “not an inhibitor”. The “Inhibition of MRP1” value [12] was “does not inhibit”, the “Inhibition of MRP2” value (MRP2; listed as Apremilast) was “does not inhibit” and the “Inhibition of MRP2” value (MRP2; listed as apremilast) was “not an inhibitor”. For the same compound, the “Inhibition of MRP4” value (MRP4) was “does not inhibit”, the “Inhibition of OATP1B3” value (OATP1B3 [13]) was “does not inhibit” and the “Inhibition of OCT2” value (OCT2) was “does not inhibit”. For the same compound, the IC50 (OAT1) was greater than 10 µM, the IC50 (OATP1B1) was greater than 10 µM and the IC50 (MRP3) was greater than 10 µM. The Oral bioavailability ([14]; in humans) was roughly 73%, the “Excreted unchanged in urine” value ([14]; orally administered) was “less than 3%” and the “Time by which steady-state is achieved” value ([15]; healthy volunteer studies, Apremilast administered BID) was no more than 36 h. The Apparent clearance ([15]; in healthy subjects) was roughly 10 L/h and the Apparent clearance ([15]; in patients) was 8.7 L/h.

For CCOc1cc(C(CS(C)(=O)=O)N2C(=O)c3cccc(NC(C)=O)c3C2=O)ccc1OC1OC(C(=O)O)C(O)C(O)C1O (centres unmarked) [M12], the “AUC relative to Apremilast” value [16] is given as “approximately 1.7 fold” and the “Cmax relative to Apremilast” value [16] is given as roughly 1.25 fold.
